Most compounds without a hit are left out; they make up all but 2.4% or so of the library.
CASP6 VEID inh: human caspase-6 inhibitors, primary screen, biochemical, VEID-R110 fluorescence, single point, set 2; purified caspase-6, Z-VEID-R110 cleavage fluorescence; AID 686996, 2013; inhibition, % at 12.5 µM; hit rate 0.53% among 350,000;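 active means mean inhibition across replicates at least about 35%, with every replicate also reaching that limit, limit read from the data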
ERAP1 HTS inh: human ERAP1 aminopeptidase inhibitors, primary screen, biochemical, single point, plate reader; Endoplasmic reticulum aminopeptidase 1 (Homo sapiens), Q9NZ08; recombinant ERAP1, Leu-AMC fluorescence, 60 min; inhibition, % at 10.7 µM; hit rate 0.15% among 340,000;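 active means mean replicate inhibition of at least 30%, or all replicates individually reaching that 30% level; inactive means mean below 30% and not every replicate reaching it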
Target sequence (Q9NZ08 whole entry, looked up): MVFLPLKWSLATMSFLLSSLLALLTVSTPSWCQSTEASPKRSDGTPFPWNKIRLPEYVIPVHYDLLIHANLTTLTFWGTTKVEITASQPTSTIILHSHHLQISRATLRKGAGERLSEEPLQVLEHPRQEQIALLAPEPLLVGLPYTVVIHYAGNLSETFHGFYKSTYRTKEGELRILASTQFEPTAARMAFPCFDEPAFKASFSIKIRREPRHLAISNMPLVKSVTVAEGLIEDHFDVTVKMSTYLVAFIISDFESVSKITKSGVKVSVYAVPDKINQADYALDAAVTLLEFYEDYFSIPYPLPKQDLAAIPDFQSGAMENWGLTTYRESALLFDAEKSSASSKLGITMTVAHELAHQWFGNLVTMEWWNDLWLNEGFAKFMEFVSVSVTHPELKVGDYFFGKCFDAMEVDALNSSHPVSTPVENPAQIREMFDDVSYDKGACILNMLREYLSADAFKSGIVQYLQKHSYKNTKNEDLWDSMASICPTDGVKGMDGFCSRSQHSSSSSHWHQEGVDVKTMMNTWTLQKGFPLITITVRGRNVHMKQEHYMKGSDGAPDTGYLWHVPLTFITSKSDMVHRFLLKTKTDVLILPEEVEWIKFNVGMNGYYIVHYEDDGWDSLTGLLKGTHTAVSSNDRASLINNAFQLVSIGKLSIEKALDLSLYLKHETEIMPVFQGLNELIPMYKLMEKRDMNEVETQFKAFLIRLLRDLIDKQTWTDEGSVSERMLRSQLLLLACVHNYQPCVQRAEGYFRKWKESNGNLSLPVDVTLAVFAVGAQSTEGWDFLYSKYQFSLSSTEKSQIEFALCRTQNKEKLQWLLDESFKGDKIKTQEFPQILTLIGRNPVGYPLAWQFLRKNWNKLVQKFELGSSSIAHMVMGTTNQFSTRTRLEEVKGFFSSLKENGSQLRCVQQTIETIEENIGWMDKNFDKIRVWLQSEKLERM
Ecoli rRNA inh: reduced GFP signal of wild-type E. coli, primary screen, bacterial rRNA inhibitor project, GFP/RFP fluorescence, OD600, single point; hit rate 1.6% among 350,000; E. coli WT GFP vs humanized-ribosome RFP mutants, 24 h; active compounds read low; DMSO median 0, no signal -100; GFP signal change (wild-type ribosome), % (concentration not given with the values); AID 720706, 2013;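 active means significant combined selectivity score with lowered wild-type GFP, culture density cut under 30%, mutant RFP and density less affected; inactive means any of these conditions unmet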
ARNT TACC3 PPI: disruptors of ARNT/TACC3 protein interaction, primary screen, biochemical, AlphaScreen, single concentration; Transforming acidic coiled-coil-containing protein 3 (Homo sapiens), Q9Y6A5; AlphaScreen His-ARNT PAS-B/GST-TACC3 binding, luminescence; TACC3 fragment carries E629A point mutation; inhibition, % at 9.99 µM; hit rate 0.66% among 390,000; AID 623870, 2012;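 active means mean inhibition of replicates at least 50% and at least half of replicates each reaching 50%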
S100A4 MyoIIA: inhibitors of S100A4-myosin IIA peptide binding, primary screen, biochemical, fluorescence polarization, TAMRA-MyoIIA peptide; Protein S100-A4 (Homo sapiens), P26447; inhibition, % at 10.7 µM; hit rate 0.14% among 360,000; AID 652163, 2013;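 active means mean inhibition of at least 70% across replicates, with every replicate also reaching that level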
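Material: S100A4 monomer protein / Buffer or medium: 50 mM HEPES pH 7.2, 10 mM CaCl2, 100 mM KCl / Times: 5 min incubation before reading / Benchmarks: neutral control DMSO, positive control TFP / Reagent: labelled myosin peptide probe, 5 nM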
PGC1a acetyl inh: inhibitors of PGC1a acetylation signal, primary screen, cell-based, U2OS, AlphaScreen, inhibitor mode; AlphaScreen anti-acetyl-lysine; with virally co-expressed GCN5 acetyltransferase; inhibition, % at 15.6 µM; hit rate 0.17% among 350,000; AID 651687, 2012;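 active means every replicate shows inhibition of at least 40%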
Hits are given with their value; – = inactive; · = no result given; + = active, no number.

SMILES | CASP6 VEID inh | ERAP1 HTS inh | Ecoli rRNA inh | ARNT TACC3 PPI | S100A4 MyoIIA | PGC1a acetyl inh
CCCC(=O)N1CCC2(CC1)CN(C(=O)C1CCCC1)[C@H](CO)c1[nH]c3cc(OC)ccc3c12 | – | – | – | · | – | ·
NC(=O)C1CCN(C(=O)/C=C/c2cccc(Br)c2)CC1 | – | – | – | – | – | –
C[C@@H]1CCCCO[C@@H](CN(C)Cc2ccc3c(c2)OCO3)[C@@H](C)CN([C@@H](C)CO)C(=O)c2cc(NC(=O)Nc3cccc4ccccc34)ccc2O1 | · | · | – | – | · | –
O=C(NCC[C@H]1CC[C@@H](NC(=O)C2CC2)[C@@H](CO)O1)c1cc(Cl)cc(Cl)c1 | – | – | – | – | – | –
C[C@H]1CN([C@@H](C)CO)C(=O)Cc2cc(NC(=O)Cn3cnnn3)ccc2O[C@H]1CN(C)C(=O)Nc1cccc2ccccc12 | · | · | – | – | · | –
C[C@@H]1CN([C@@H](C)CO)C(=O)Cc2cc(NS(C)(=O)=O)ccc2O[C@@H]1CN(C)S(=O)(=O)c1ccc(Cl)cc1 | – | – | – | – | – | –
CC(=O)N(C)C[C@H]1Oc2ncc(-c3cccnc3)cc2C(=O)N([C@H](C)CO)C[C@H]1C | – | – | – | – | – | –
COC(=O)C(NC(=O)c1ccccc1)(Nc1nc(C)cs1)C(F)(F)F (stereo unspecified) | – | – | -41.6 | – | – | –
CC(=O)c1sc(NC(=O)c2c(F)cccc2F)nc1-c1ccccc1 | – | – | – | · | – | –
Cc1cc(Cl)ccc1C(=O)C1CCCN(C(=O)c2cc(C(C)C)no2)C1 (stereo unspecified) | – | – | -37 | – | – | ·
CC1(CC(=O)N/N=C/c2cc([N+](=O)[O-])c(O)cc2O)OCCO1 | 69 | – | – | · | – | –
CC(=O)c1sc(NC(=O)c2ccccc2)nc1-c1ccccc1 | – | – | -20 | – | – | –
C[C@@H]1CN([C@H](C)CO)S(=O)(=O)c2ccc(C#CC(C)(C)O)cc2O[C@H]1CN(C)Cc1ccncc1 | – | – | – | – | – | –
CCN1C(=O)c2cccc3cccc1c23 | – | 44 | – | – | – | –
C[C@@H]1CN([C@H](C)CO)C(=O)c2cc(NC(=O)CCCCCC(=O)Nc3ccccc3N)ccc2O[C@@H](C)CCCCO[C@@H]1CN(C)C(=O)C1CCCCC1 | – | – | – | – | – | –
C[C@@H]1CN([C@H](C)CO)C(=O)c2cc(C3=CCCCC3)cnc2O[C@H]1CN(C)C(=O)Cc1cccnc1 | – | – | – | + | – | –
COc1cc(/C=N/NC(=O)c2cc[n+]([O-])cc2)ccc1O | – | – | – | 76.7 | – | ·
COc1ccccc1N=Nc1ccc(O)c2ncccc12 | 53.9 | – | – | 66.5 | – | –
Cc1ccc(-c2cnc3c(c2)C(=O)N([C@@H](C)CO)C[C@@H](C)[C@H](CN(C)C)O3)cc1 | – | – | – | – | – | 109
Cc1ccc(S(=O)(=O)N2CCN(C(=O)c3ccccc3)C2C(C)C)cc1 (stereo unspecified) | – | – | – | – | – | –
O=C1c2ccccc2C(=O)N1C1CCN(Cc2cccc(OCCO)c2)CC1 | – | – | · | · | – | –
CC1(C)CC(=O)C2=C(C1)NC(=O)CC2 | 38 | – | – | · | – | ·
Cc1ccccc1CNS(=O)(=O)c1ccccc1[N+](=O)[O-] | – | – | -28 | – | – | –
CN(C)c1ccc(N=Cc2cccn2C)cc1 | – | – | – | 60 | – | ·
COCCNC(=O)C[C@@H]1C[C@@H]2c3cc(NS(=O)(=O)c4ccccc4)ccc3O[C@@H]2[C@@H](CO)O1 | – | – | – | – | – | –
SMILES | CASP6 VEID inh | ERAP1 HTS inh | Ecoli rRNA inh | ARNT TACC3 PPI | S100A4 MyoIIA | PGC1a acetyl inh
N=C1/C(=C\c2coc3ccc(O)cc3c2=O)C(=O)N=C2SC=CN12 | 42.0 | · | – | – | – | ·
CC(=O)Oc1ccc(/C=C2/CCc3ccccc3C2=O)cc1 | – | – | -31 | – | – | ·
Cc1ccc(-c2cn(-c3ccc(OC(F)F)cc3)c3[n+]2CCCCC3)cc1 | – | · | -36 | · | – | ·
CCC(=O)N1[C@H](CO)[C@H](c2ccccc2)C12CN(C(=O)c1cnccn1)C2 | · | · | – | · | · | ·
CCCn1c2ccccc2c2nnc(SCCN3CCOCC3)nc21 | 42.7 | – | – | – | – | –
O=C(C[C@H]1CC[C@H]2[C@@H](COC[C@H](O)CN2Cc2cccc(Cl)c2)O1)Nc1nccs1 | – | – | – | – | – | –
COC(=O)c1ccc(CN2CC(=O)N3[C@H](CO)[C@@H](c4ccc(-c5ccccc5)cc4)[C@H]3C2)cc1 | · | · | – | · | · | ·
C[C@H]1CN([C@@H](C)CO)S(=O)(=O)c2ccc(C3=CCCCC3)cc2O[C@H]1CN(C)Cc1ccccc1 | – | – | – | – | 100 | –
CCOc1cc(/C=N/n2cnnc2)ccc1O | – | – | – | – | – | –
C(/C=C/c1ccccc1)=N/N1CCN(c2ccccc2)CC1 | · | · | · | – | · | –
COC(=O)c1sc(-c2ccccc2)cc1NC(=O)C1CC1 | – | – | -27 | – | – | –
C[C@H](CO)N1C[C@H](C)[C@H](CN(C)Cc2ccc(-c3ccccc3)cc2)Oc2cc(C#CC(C)(C)O)ccc2S1(=O)=O | – | – | – | – | – | –
CO[C@H]1CN(C)C(=O)c2cc(NC(=O)c3ccccc3F)ccc2OC[C@@H](C)N(C(=O)c2ccccc2F)C[C@H]1C | – | – | – | – | – | –
Cn1c(SCC(=O)c2ccc(O)c(O)c2)nnc1-c1cccs1 | 40 | – | – | – | – | –
COc1ccc(C2CC(C)(c3ccc(OC)cc3)Nc3ccccc3N2)cc1 (stereo unspecified) | – | – | · | – | – | –
C[n+]1cccc(C(=O)NNC(=O)C23CC4CC(CC(C4)C2)C3)c1 | – | 109 | – | – | – | –
O=C(C[C@H]1CC[C@@H](NC(=O)c2ccncc2)[C@H](CO)O1)NCc1ccncn1 | – | – | – | · | – | –
C[C@@H]1CN([C@H](C)CO)C(=O)c2cc(NC(=O)Nc3cccc4ccccc34)ccc2O[C@@H]1CN(C)C(=O)Nc1ccc(F)cc1 | – | – | – | – | – | –
CN(C)C(=O)c1cccc(-c2ccc([C@@H]3[C@@H](CO)N4C(=O)CN(C(=O)Cc5ccccc5)C[C@H]34)cc2)c1 | – | – | – | · | – | –
COc1cccc(/C=N/NC(=O)C(=O)N/N=C/c2cccc(OC)c2O)c1O | – | – | – | – | – | –
COCC(=O)Nc1ccc2c(c1)C(=O)N(C)C[C@@H](OC)[C@@H](C)CN[C@H](C)CO2 | · | · | – | – | · | –
